Assay results from different studies.
Each line is one published result; the experiments were not run side by side.
CES1: Liver carboxylesterase 1 (CES1, Homo sapiens, UniProt P23141)
gag-pol protease: Gag-Pol polyprotein, protease (gag-pol, Human immunodeficiency virus type 1 group M subtype B, UniProt P04585)
KCNH2: Voltage-gated inwardly rectifying potassium channel KCNH2 (KCNH2, Homo sapiens, UniProt Q12809)
F2: Prothrombin (F2, Homo sapiens, UniProt P00734)
tlpQ: tlpQ (Pseudomonas aeruginosa, UniProt Q9I0I4)

COc1c2c(cc3c1-c1c(cc4c(c1OC)OCO4)C[C@H](C)[C@H](C)C3)OCO2  IC50 (CES1; enzyme activity; inhibitor): 1.4 µM
COc1ccc(S(=O)(=O)N(CC(C)C)C[C@@H](O)[C@H](Cc2ccccc2)NC(=O)O[C@H]2CCC[C@]23CCO[C@H](c2ccccc2OC)C3)cc1  Ki (gag-pol protease; enzyme activity; inhibitor): 0.00022 µM
O=c1c2cc(Cl)ccc2[nH]c(=S)n1Cc1cccnc1  IC50 (KCNH2; ion current; inhibitor; patch clamp; pH 7.4): > 10 µM
C=CCc1ccc(O)c(-c2cc(CC=C)ccc2O)c1  IC50 (CES1; enzyme activity; inhibitor): 0.39 µM
O=c1c2cc(Cl)ccc2[nH]c(=S)n1Cc1ccc(-c2nnn[nH]2)nc1  IC50 (KCNH2; ion current; inhibitor; patch clamp; pH 7.4): > 10 µM
CN1CCC(CNc2ccc3ncc(-c4cccc(OC(F)(F)F)c4)n3n2)CC1  IC50 (3',5'-cyclic-AMP phosphodiesterase 4D (PDE4D, Homo sapiens, UniProt Q08499); enzyme activity; inhibitor): 5.04 µM
N=C(N)NCCC[C@H](NC(=O)[C@H](Cc1ccccc1)NC(=O)[C@H](CCC(N)=O)NC(=O)OCc1ccccc1)C(=O)c1nccs1  Ki (F2; cell-free assay): 0.994 µM
CC1=C(O)C(=O)C=C2C1=CC=C1[C@@]2(C)CC[C@@]2(C)[C@@H]3C[C@](C)(C(=O)O)CC[C@]3(C)CC[C@]12C  Kd (Aldo-keto reductase family 1 member B10 (AKR1B10, Homo sapiens, UniProt O60218); binding; BLI): 2.41 µM
COCCC(=O)N[C@@H](CCC(N)=O)C(=O)N[C@@H](Cc1ccccc1)C(=O)N[C@@H](CCCNC(=N)N)C(=O)c1nc2ccccc2s1  Ki (F2; cell-free assay): > 10 µM
COc1ccc(S(=O)(=O)N(CC(C)C)C[C@@H](O)[C@H](Cc2ccccc2)NC(=O)O[C@@H]2CCC[C@@]23CCO[C@@H](c2ccccc2)C3)cc1  Ki (gag-pol protease; enzyme activity; inhibitor): 0.051 µM
NCCCCNCCCN  Kd (tlpQ; binding; ITC): 0.12 µM
COc1ccc(S(=O)(=O)N(CC(C)C)C[C@@H](O)[C@H](Cc2ccccc2)NC(=O)O[C@@H]2CCC[C@@]23CCO[C@@H](c2cccc(OC)c2)C3)cc1  Ki (gag-pol protease; enzyme activity; inhibitor): 1.14 µM
NC[C@H](O)c1ccc(O)c(O)c1  Kd (tlpQ; binding; ITC): > 1000 µM
COc1ccc(S(=O)(=O)N(CC(C)C)C[C@@H](O)[C@H](Cc2ccccc2)NC(=O)O[C@H]2CCC[C@@]23CCO[C@@H](c2cc(OC)cc(OC)c2)C3)cc1  Ki (gag-pol protease; enzyme activity; inhibitor): 0.0026 µM
CCOC(=O)c1ccc(OC(=O)CCCCCN=C(N)N)cc1  IC50 (Kallikrein-14 (Homo sapiens, UniProt Q9P0G3); enzyme activity; inhibitor): 0.641 µM
